Screening results: PubChem BioAssay, Johns Hopkins Ion Channel Center
Compounds with a hit are over-represented: about 3.5% of the library has one in this group of screens.
MrgX1 agonist – human MrgX1 receptor agonism, primary screen | Q96LB2 | MrgX1-HEK293 cells, Fluo-4 calcium fluorescence, agonist mode; active compounds read high | B-score at 10 µM | 310,000 compounds, 0.44% hits;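 active = calcium response B-score plate-corrected fluorescence ratio at least 3 library SD, with starting fluorescence B-score inside 5 SD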
Target sequence (Q96LB2 whole entry, looked up): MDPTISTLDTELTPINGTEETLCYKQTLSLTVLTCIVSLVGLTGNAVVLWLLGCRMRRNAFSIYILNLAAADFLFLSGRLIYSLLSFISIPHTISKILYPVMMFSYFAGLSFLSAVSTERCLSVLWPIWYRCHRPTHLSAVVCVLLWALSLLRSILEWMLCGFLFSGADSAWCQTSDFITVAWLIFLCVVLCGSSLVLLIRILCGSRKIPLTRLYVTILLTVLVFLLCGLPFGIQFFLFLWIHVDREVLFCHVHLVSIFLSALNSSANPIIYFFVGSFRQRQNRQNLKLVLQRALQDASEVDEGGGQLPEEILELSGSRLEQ
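Assay system: MrgX1-expressing HEK293 cells / Amount: fifteen thousand cells per well / Doses: test compound in the initial addition of three / Timing: cells plated overnight, dye loaded 0.5 h 37 °C, 0.5 h room temperature / Technique: kinetic calcium dye fluorescence, Fluo-4 NW / Control set: positive and negative controls per plate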
RGS4 pot – potentiators or activators of RGS4; HEK293 M3R/inducible RGS4, carbachol calcium flux Fluo4; active compounds read low; 310,000 compounds, 0.92% hits; B-score at 10 µM;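 active = B-score of the integrated calcium signal more than 4 SD below the library mean, with starting fluorescence not abnormally high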;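 note: negative B-score means reduced calcium response which marks RGS4 activation or potentiation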
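Detection: kinetic calcium fluorescence imaging with Fluo4-AM dye, 2 µM / Material: HEK293 cells with stable M3R and inducible RGS4 / Schedule: recording 10 s baseline at 1 Hz, 100 s post-agonist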
MrgX1 PAM – human MrgX1 positive allosteric modulation, primary screen | MrgX1-HEK293, Fluo-4 calcium flux, FDSS; active compounds read high | B-score at 10 µM | 310,000 compounds, 0.63% hits | AID 588675;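 active = plate-corrected calcium response at least 3 library SD above typical, normal starting fluorescence, not activating the receptor alone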;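 note: compound read alongside a low EC10 to EC30 dose of BAM8-22 agonist; peak minus trough fluorescence over baseline measured at the second addition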
MrgX1 antagonist – human MrgX1 receptor antagonism, primary screen. Q96LB2. MRGX1-HEK293 calcium flux, Fluo-4, BAM8-22 antagonism; active compounds read low. B-score at 10 µM. 310,000 compounds, 1.3% hits. AID 588676;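 active = calcium-response B-score plate-corrected more than 3 library SD below zero, starting fluorescence within 5 deviations, no agonist response on first addition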;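 note: peak minus trough fluorescence over baseline after final BAM8-22 challenge near maximal dose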
RGS4 block – inhibitors of human RGS4 | 310,000 compounds, 0.45% hits | HEK293 M3R/RGS4 inducible, Fluo-4 calcium flux; active compounds read high; triggered by carbachol at its EC20 | B-score at 10 µM | AID 463165;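 active = B-score, a plate-corrected calcium signal, over three deviations above library mean, with baseline fluorescence within five deviations of library mean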;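 note: RGS4 expression induced by doxycycline in cells with stable M3 receptor; B-score is computed from the integrated fluorescence ratio over baseline after carbachol; higher B-score means a larger calcium signal and so more RGS4 inhibition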
Target sequence (P49798 whole entry, looked up): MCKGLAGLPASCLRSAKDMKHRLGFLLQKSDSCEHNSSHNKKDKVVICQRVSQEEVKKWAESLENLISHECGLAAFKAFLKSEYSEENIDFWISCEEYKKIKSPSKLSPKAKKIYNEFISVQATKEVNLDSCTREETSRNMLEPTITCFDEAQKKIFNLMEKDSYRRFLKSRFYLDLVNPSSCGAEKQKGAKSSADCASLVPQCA
MrgX1 antag conf – reconfirmed antagonist of human MrgX1 receptor signaling; shares compounds with MrgX1 antagonist; MrgX1-HEK293, BAM8-22 calcium flux, Fluo-4; active compounds read low; remaining BAM8-22 calcium response % of control (active compounds read low), % at 10 µM; 2,300 compounds, 19% hits; AID 602420;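 active = remaining agonist calcium response no higher than 100% minus 3 SD of agonist-only control wells, with starting fluorescence near control levels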;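 note: agonist BAM8-22 given at a near maximal EC90 to ECmax level; peak minus minimum fluorescence divided by baseline after agonist addition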
HEK293 Ca flux – activity in parental HEK293 cells lacking MrgX1; shares compounds with MrgX1 antagonist; Fluo-4 calcium fluorescence, FDSS; fluorescence ratio F(max-min)/F0 at 10 µM; 4,000 compounds, 2% hits; AID 624111;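 active = duplicate-averaged calcium fluorescence ratio at least three times the standard deviation of buffer wells, a nonspecific response in parental cells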
HEK293 Ca counter – MrgX1 allosteric activator counter-screen hit in parental HEK293 cells | shares compounds with MrgX1 antagonist | parental HEK293 calcium flux, Fluo-4 fluorescence ratio; active compounds read high | fluorescence ratio F(max-min)/F0 at 10 µM | 4,000 compounds, 0.4% hits | AID 624114;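 active = calcium fluorescence ratio, averaged over duplicates, at least 3 SD of the buffer-well ratio, meaning a nonspecific response in receptor-free cells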;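 note: untransfected parental HEK293 lacking MrgX1 used as counterscreen for MrgX1 allosteric activators; fluorescence change taken during the second addition on a kinetic imager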
HEK293 Ca cntr2 – MrgX1 activator counter-screen hit in parental HEK293 cells. shares compounds with MrgX1 antagonist. Fluo-4 calcium fluorescence (FDSS); active compounds read high. fluorescence ratio F(max-min)/F0 at 10 µM. 4,000 compounds, 8.7% hits. AID 624115;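 active = calcium fluorescence ratio at least three times the spread of buffer wells, meaning a non-specific response in parental cells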
Starred values were filed as active, the others as inactive; i = inactive; . = no result shown.

SMILES	MrgX1 agonist	RGS4 pot	MrgX1 PAM	MrgX1 antagonist	RGS4 block	MrgX1 antag conf	HEK293 Ca flux	HEK293 Ca counter	HEK293 Ca cntr2
COc1cc(NC(=O)c2cccc(C)c2)ccc1NC(=O)c1cc2ccccc2o1	i	i	i	i	i	.	.	.	.
CC(=O)COc1ncnc2c(Cl)cc(Cl)cc12	i	i	i	-4.9*	i	i	i	i	i
CC(=O)Nc1ccc(S(=O)(=O)Nc2nc3ccccc3nc2Nc2ccc(N)cc2)cc1	i	i	i	-6.2*	i	75%*	i	i	i
CCOC(=O)c1cccc(NC(=O)CSc2nc(N)cc(N)n2)c1	i	i	i	-7.7*	i	i	i	i	i
Cc1cc(NC(=O)CCC(=O)N(CCC(C)C)C(C(=O)NCC2CCCO2)c2ccccc2C)no1 (centres undefined)	i	i	i	i	i	.	.	.	.
COc1ccc(OC)c(-n2c(-c3ccccc3)n[nH]c2=S)c1	i	i	i	-5.2*	i	i	i	i	i
Fc1cc(Br)ccc1COc1ccc(-c2nnco2)cc1	i	i	i	i	i	.	.	.	.
N#C/C(=C\c1ccc[nH]1)Sc1nc2ccccc2s1	i	i	i	i	i	.	.	.	.
CCCCn1c(N)c(N(CCOC)C(=O)C2CCCN(C(=O)c3ccc(Cl)cc3)C2)c(=O)[nH]c1=O (centres undefined)	i	i	i	i	i	.	.	.	.
Cc1cc(C)c2cc3c(ccn3C3OC[C@H](O)[C@H](O)[C@H]3O)cc2n1 (some centres undefined)	i	i	i	-6.4*	i	i	i	i	i
Cc1nn(C)cc1CNC(=O)c1cnn2c(C(F)F)cc(C3CC3)nc12	i	i	i	-4.7*	i	i	i	i	i
CCNC(=O)NC1c2ccccc2CSc2ccccc21 (centres undefined)	i	i	i	i	i	.	.	.	.
COc1ccc2nc(-n3c(C)ccc3C)sc2c1	i	i	i	-6*	i	i	i	i	i
Cc1cccc(C(=O)Nc2scc(CC(C)C)c2C(=O)O)c1	i	i	i	i	i	.	.	.	.
Cc1c(C=O)c2cc(OCc3ccccc3)ccc2n1C	i	i	i	i	i	.	.	.	.
OCc1cccc[n+]1Cc1ccccc1	i	i	i	i	i	.	.	.	.
COC(=O)c1ccc(C(=O)OC)c(NC(=O)COC(=O)c2ccccc2OC)c1	i	i	i	-6.7*	i	84%*	i	i	i
CCNC(=S)N/N=C/c1ccc(OCC(=O)Nc2ccc(OC)cc2)c(OC)c1	i	i	i	i	i	.	.	.	.
COCCN1C(=S)NC(c2cccc(C(F)(F)F)c2)C(C(=O)N2CCOCC2)=C1C (centres undefined)	i	i	i	i	i	.	.	.	.
Fc1ccc(N2CCN(c3cnc4ccccc4n3)CC2)cc1	i	i	i	i	i	.	.	.	.
Cc1cccc(N(C(=O)c2csnn2)C(C(=O)NC2CCCCC2)c2ccncc2)c1 (centres undefined)	i	i	i	i	i	.	.	.	.
Cc1cc2ccccc2n1CCNC(=O)C(C)Oc1ccccc1 (centres undefined)	i	i	i	i	i	.	.	.	.
CN1CCN(C2=Nc3c(Cl)cc(Cl)c4cccc2c34)CC1	i	i	i	-5.8*	i	i	i	i	49*
CN(C)C(CNC(=O)c1ccc(NS(=O)(=O)c2ccc(F)cc2)cc1)c1ccco1 (centres undefined)	i	i	i	-6.1*	i	i	i	i	i
Cc1ccc(NC(=O)CNc2ccc(N3CCOCC3)cc2)cc1S(=O)(=O)N(C)C	i	i	i	i	i	.	.	.	.
SMILES	MrgX1 agonist	RGS4 pot	MrgX1 PAM	MrgX1 antagonist	RGS4 block	MrgX1 antag conf	HEK293 Ca flux	HEK293 Ca counter	HEK293 Ca cntr2
Cc1ccccc1C(=O)Nc1cccc(-c2ccc(N3CCOCC3)nn2)c1	i	i	i	-5*	i	i	i	i	i
COc1ccc(-n2nc(C(=O)NCC(=O)NCCC3=CCCCC3)c3ccccc3c2=O)c(OC)c1	i	i	i	i	i	.	.	.	.
CCc1ccc(C2CC(c3ccccc3Cl)Nc3nc(N)nn32)cc1 (centres undefined)	i	i	i	-5.1*	i	i	i	i	i
CCN1CCN(C(=O)C2CCN(Cc3cc(Cl)ccc3O)CC2)CC1	i	i	i	-7.7*	i	i	i	i	i
Cc1cccc(NC(=O)c2ccc(C(=O)c3ccccc3)cc2)n1	i	i	i	-4.9*	i	77%*	i	i	i
CCNC(=S)NCc1ccco1	i	i	i	-6.2*	i	i	i	i	i
Cc1cccc(C(=O)Nc2cccc3c2CCCC3)c1	i	i	i	i	i	.	.	.	.
CCOC(=O)c1sc(=S)n(-c2ccccc2)c1N	i	i	i	i	i	.	.	.	.
COc1ccc(S(=O)(=O)NC(N)=NCCc2ccc(OC)c(OC)c2)cc1	i	i	i	-7.4*	i	i	i	i	i
O=C(c1ccc(NS(=O)(=O)c2ccc(F)cc2)cc1)N1CCC1	i	i	i	i	i	.	.	.	.
CC(=O)NC(Cc1ccc(F)c(F)c1)C(=O)NC1CCN(S(=O)(=O)c2ccc(C)cc2)CC1 (centres undefined)	.	i	.	.	i	.	.	.	.
COC(=O)C1=C(C)NC(=O)CC1c1ccc(F)c(Br)c1 (centres undefined)	i	i	i	-4.6*	i	i	i	i	i
CCN(CC)c1ccc(C(=O)N/N=C/c2ccccc2OC(F)F)cc1	i	i	i	i	i	.	.	.	.
Cc1cccc(NC(=O)CCN2CCN(C/C=C/c3ccccc3)CC2)c1	i	i	i	-6.1*	i	i	i	i	i
